Measurements as given in paper PMC3145891 (Naunyn-Schmiedeberg's Archives of Pharmacology, 2011).
Where “and” joins values, the source holds several entries; their conditions need not be identical. Equal values may be shown once. Entries after “also recorded” stand apart in the source; their conditions may differ.

Tests used:
[1] = test system: cAMP antibody (ENZO cAMP-EIA); assay: ENZO cAMP-EIA, acetylation protocol; format: binding; conditions: for Specificity ENZO cAMP-EIA: EC50cAMP/EC50Analog, acetylated
[2] = test system: cAMP antibody (IBL cAMP-RIA); assay: IBL cAMP-RIA; format: binding; conditions: for Specificity IBL cAMP-RIA: EC50cAMP/EC50Analog
[3] = test system: cGMP antibody (IBL cGMP-RIA); assay: IBL cGMP-RIA; format: binding; conditions: for Specificity IBL cGMP-RIA: EC50cGMP/EC50Analog; for Binding constant relative to cGMP: IBL cGMP-RIA
[4] = test system: cGMP antibody (ENZO cGMP-EIA); assay: ENZO cGMP-EIA, acetylation protocol; format: binding; conditions: for Specificity ENZO cGMP-EIA: EC50cGMP/EC50Analog, acetylated
PKA II = conditions: ref Poppe et al. (2008); cited from earlier work
[5] = test system: PKA (VASP phosphorylation) in human platelets; assay: VASP phosphorylation western blot, pVASP Ser-157; format: cell-based; conditions: pVASP antibody 5C6
Outline: (§1)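 Washed human platelets were exposed to various analog concentrations for the indicated times. Protein extracts (10 µg) were run on 9% reducing SDS-PAGE and wet-blotted to nitrocellulose. Blots were blocked in 3% milk/Tris-saline-Tween and probed 1:10,000 with 16C2 (pVASP Ser-239, PKG site) or 5C6 (pVASP Ser-157, PKA site). HRP goat anti-mouse (1:5,000) and ECL gave detection.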

[6] = test system: PKG (VASP phosphorylation) in human platelets; assay: VASP phosphorylation western blot, pVASP Ser-239; format: cell-based; conditions: for Concentration for maximal VASP phosphorylation: after 20 min, pVASP antibody 16C2
Outline: as §1

CHO cells = assay: Cell membrane permeability in CHO cells; format: in vitro ADME, Chinese hamster; conditions: serum-free medium, normally 20 min
Outline: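 CHO cells were grown in DMEM with 10% FBS and 1% penicillin/streptomycin at 37°C, 5% CO2. Cells were exposed to various analog concentrations in serum-free medium, normally for 20 min, then PBS-washed. Lysis used hypotonic buffer on ice for 30 min, scraping, liquid-nitrogen freeze/thaw and needle disruption. Cleared supernatant was lyophilized for EIA. Intracellular concentration assumed a 1.5 pl cell volume; % permeability = intracellular/extracellular […].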

[7] = test system: cGMP antibody (ENZO cGMP-EIA); assay: ENZO cGMP-EIA, non-acetylated; format: binding; conditions: non-acetylated cGMP-EIA from ENZO
human platelets = assay: Cell membrane permeability in washed human platelets; format: in vitro ADME; conditions: for Time to equilibrium of inside/outside concentration: platelets, Fig. 1b; for cNMP conc. inside platelets (% of external): washed human platelets, 37°C, normally 20 min
Outline: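 Human blood from medication-free donors was collected into citrate–EGTA buffer. Platelet-rich plasma (300×g) was pelleted (380×g), washed in Hepes buffer pH 7.4 and used at 3 × 10^8 platelets/ml. Cells were exposed to analogs at 37°C, normally for 20 min or over a time course. They were lysed in […] buffer pH 8.1 with 1 mM IBMX on ice, then freeze/thaw and needle disruption. Lyophilized supernatant went to EIA, assuming a 5.2 fl cell volume.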

PKG Iβ = conditions: ref Poppe et al. (2008); cited from earlier work
[8] = test system: cGMP antibody (Cayman cGMP-EIA); assay: Cayman cGMP-EIA; format: binding; conditions: EC50cGMP/EC50Analog
Lipophilicity = format: physicochemical; conditions: calculated from log Kw data, cGMP scale
[9] = test system: cAMP and cGMP antibodies of the tested immunoassays; assay: Interference with the tested cAMP and cGMP immunoassays; format: binding

O=C(Nc1ncnc2c1ncn2[C@@H]1O[C@@H]2COP(=O)(O)OC2C1O)c1ccccc1 (stereo in doubt) [6-Bnz-cAMP, N^6-Benzoyladenosine-3`,5`- cyclic monophosphate]
Specificity ENZO cAMP-EIA [1]: 0.006 | Specificity IBL cAMP-RIA [2]: 0.009

Nc1nc2c(ncn2[C@@H]2O[C@@H]3COP(O)(=S)O[C@H]3[C@H]2O)c(=O)[nH]1 (single isomer, unassigned) [Rp-cGMPS, Guanosine- 3`,5`- cyclic monophosphorothioate, Rp-isomer]
Specificity IBL cGMP-RIA [3]: 0.10 | Specificity ENZO cGMP-EIA [4]: 0.0027

Nc1ncnc2c1nc(Br)n2[C@@H]1O[C@@H]2COP(=O)(O)O[C@H]2[C@H]1O [8-Br-cAMP, 8-Bromoadenosine-3`,5`- cyclic monophosphate]
Activation PKA II Ka (PKA II): 0.09 µM | Concentration needed for comparable VASP phosphorylation (PKA activation) [5]: 500 µM | Specificity ENZO cAMP-EIA [1]: 0.004 | Specificity IBL cAMP-RIA [2]: 0.026

Nc1nc2c(nc(Br)n2[C@@H]2O[C@@H]3COP(=O)(O)O[C@H]3[C@H]2O)c(=O)[nH]1 [8-Br-cGMP, 8-Bromoguanosine-3`,5`- cyclic monophosphate]
Concentration for maximal VASP phosphorylation ([6]; human platelets): 200 µM | cNMP conc. inside CHO cells (% of external) (CHO cells): 13.5 ± 11.5% | Relative binding EC50cGMP/EC50Analog [7]: 6.40 | Time to equilibrium of inside/outside concentration (human platelets): 10 to 20 min | cNMP conc. inside platelets (% of external) (human platelets): 12.1 ± 3.5% | Specificity IBL cGMP-RIA [3]: 0.20 | Binding constant relative to cGMP [3]: ~20% | Activation PKG Iβ Ka (PKG Iβ): 1.0 µM | Cross-reactivity / binding to the cGMP antibody in the EIA, result in words [4]: strong cross-reactivity | Specificity ENZO cGMP-EIA [4]: 4.90

O=c1c2nc(Br)n([C@@H]3O[C@@H]4COP(=O)(O)O[C@H]4[C@H]3O)c2nc2[nH]c(-c3ccccc3)cn12 [8-Br-PET-cGMP, β-Phenyl-1,N^2-etheno-8-Bromoguanosine-3`,5`- cyclic monophosphate]
Concentration sufficient to activate PKG ([6]; human platelets, VASP phosphorylation): 0.25 µM | cNMP conc. inside CHO cells (% of external) (CHO cells): 24.1 ± 9.7% | Relative binding EC50cGMP/EC50Analog [7]: 0.08 | cNMP conc. inside platelets (% of external) (human platelets): 30.9 ± 5.7% | Specificity IBL cGMP-RIA [3]: 0.015 | Activation PKG Iβ Ka (PKG Iβ): 0.009 µM | Specificity ENZO cGMP-EIA [4]: 0.10 | Percent of the cGMP affinity to the antibody ([4]; ENZO cGMP-EIA): 10%

CO[C@@H]1[C@@H]2OP(=O)(O)OC[C@H]2O[C@H]1n1c(Sc2ccc(Cl)cc2)nc2c(N)ncnc21 [8-pCPT-2′-OMe-cAMP, 8-(4-Chlorophenylthio)-2`-O-methyladenosine-3`,5`- cyclic monophosphate]
Specificity ENZO cAMP-EIA [1]: 0.0003 | Specificity IBL cAMP-RIA [2]: 0.0066 | Specificity IBL cGMP-RIA [3]: <10^−4 | Specificity ENZO cGMP-EIA [4]: 0.0002

Nc1nc2c(ncn2[C@@H]2O[C@@H]3COP(=O)(O)O[C@H]3[C@H]2O)c(=O)[nH]1 [cGMP, Guanosine- 3`,5`- cyclic monophosphate]
Specificity Cayman cGMP-EIA [8]: 1.00 | Relative binding EC50cGMP/EC50Analog [7]: 1.00 | Specificity IBL cGMP-RIA [3]: 1.00 | Activation PKG Iβ Ka (PKG Iβ): 0.9 µM | Specificity ENZO cGMP-EIA [4]: 1.00

Nc1nc2c(nc(Sc3ccc(Cl)cc3)n2C2O[C@@H]3COP(=O)(O)O[C@H]3[C@H]2O)c(=O)[nH]1 (stereo in doubt) [8-pCPT-cGMP, 8-(4-Chlorophenylthio)guanosine-3`,5`- cyclic monophosphate]
Specificity Cayman cGMP-EIA [8]: 0.0008 | Concentration for maximal VASP phosphorylation ([6]; human platelets): 50 µM | Time to equilibrium of inside/outside concentration (human platelets): 10 to 20 min | cNMP conc. inside platelets (% of external) (human platelets): 19.6 ± 4.7% | Specificity IBL cGMP-RIA [3]: 0.30 | Binding constant relative to cGMP [3]: ~30% | Activation PKG Iβ Ka (PKG Iβ): 0.9 µM | Cross-reactivity / binding to the cGMP antibody in the EIA, result in words [4]: strong cross-reactivity | Specificity ENZO cGMP-EIA [4]: 2.40

O[C@@H]1[C@@H]2OP(O)(=S)OC[C@H]2O[C@H]1n1cnc2cc(Cl)c(Cl)cc21 (single isomer, unassigned) [Sp-5,6-DCl-cBIMPS]
Activation PKA II Ka (PKA II): 0.12 µM | Concentration needed for comparable VASP phosphorylation (PKA activation) [5]: 100 µM | Specificity IBL cAMP-RIA [2]: 0.005

Nc1ncnc2c1ncn2[C@@H]1O[C@@H]2COP(O)(=S)O[C@H]2[C@H]1O (single isomer, unassigned) [Rp-cAMPS, Adenosine- 3`,5`- cyclic monophosphorothioate, Rp-isomer]
Cross-reactivity in the cAMP-EIA, result in words [1]: strong cross-reactivity; also recorded: significant cross-reactivity | Specificity ENZO cAMP-EIA [1]: 0.68 | Specificity IBL cAMP-RIA [2]: 0.67 | Binding constant relative to cAMP ([2]; IBL cAMP-RIA): ~66%

CCCC(=O)Nc1ncnc2c1ncn2[C@@H]1O[C@@H]2COP(=O)(O)O[C@H]2[C@H]1O [6-MB-cAMP, N^6-Monobutyryladenosine-3`,5`-cyclic monophosphate]
Specificity ENZO cAMP-EIA [1]: 0.004 | Specificity IBL cAMP-RIA [2]: 0.012

O=c1c2nc(Br)n([C@@H]3O[C@@H]4CO[P@@](O)(=S)O[C@H]4[C@H]3O)c2nc2[nH]c(-c3ccccc3)cn12 (single isomer, unassigned) [Rp-8-Br-PET-cGMPS]
Specificity IBL cGMP-RIA [3]: 0.011 | Relative lipophilicity (Lipophilicity): 200 | Cross-reactivity / binding to the cGMP antibody in the EIA, result in words [4]: does not bind | Specificity ENZO cGMP-EIA [4]: 0.002

CCCCCCC(C(C)O)n1cnc2c(N)ncnc21.Cl (centres unmarked) [EHNA, 3-(6-aminopurin-9-yl)nonan-2-ol hydrochloride]
Interference / cross-reaction with the tested immunoassays, result in words [9]: do not interfere

CC(C)Cn1c(=O)n(C)c(=O)c2[nH]cnc21 [IBMX, 3-Isobutyl-1-methylxanthine]
Specificity Cayman cGMP-EIA [8]: <10^−5 | Interference / cross-reaction with the tested immunoassays, result in words [9]: do not interfere | Specificity ENZO cAMP-EIA [1]: <10^−5 | Specificity IBL cAMP-RIA [2]: <10^−4 | Specificity IBL cGMP-RIA [3]: <10^−6 | Specificity ENZO cGMP-EIA [4]: <10^−6

Nc1ncnc2c1nc(Br)n2C1OC2COP(O)(=S)OC2C1O (single isomer, unassigned) [Rp-8-Br-cAMPS, 8-Bromoadenosine-3`,5`- cyclic monophosphorothioate, Rp-isomer]
Specificity ENZO cAMP-EIA [1]: 0.003

Cn1c(=O)c2[nH]cnc2n(C)c1=O [Theophylline, 1,3-dimethyl-7H-purine-2,6-dione]
Interference / cross-reaction with the tested immunoassays, result in words [9]: do not interfere

Nc1ncnc2c1nc(Sc1ccc(Cl)cc1)n2[C@@H]1O[C@@H]2COP(=O)(O)O[C@H]2[C@H]1O [8-pCPT-cAMP, 8-(4-Chlorophenylthio)adenosine-3`,5`- cyclic monophosphate]
Specificity ENZO cAMP-EIA [1]: 0.0005

Nc1nc2c(ncn2[C@H]2C[C@@H]3OP(=O)(O)OC[C@H]3O2)c(=O)[nH]1 [2′-dcGMP, 2`- Deoxyguanosine- 3`,5`- cyclic monophosphate]
VASP phosphorylation (PKG site), result in words ([6]; concentrations up to 2 mM): no VASP phosphorylation | cNMP conc. inside CHO cells (% of external) (CHO cells): 0.3 ± 0.5% | Relative binding EC50cGMP/EC50Analog [7]: 2.2 and 2.21 | Diffusion into the cell, result in words (human platelets; compounds with log Kw < 1): too hydrophilic for any diffusion into the cell | cNMP conc. inside platelets (% of external) (human platelets): 0.5 ± 0.1% | Activation PKG Iβ Ka (PKG Iβ): 21 µM | Specificity ENZO cGMP-EIA [4]: 0.052
